In series [1] the target is T1, Prostaglandin E2 receptor EP1 subtype (Homo sapiens, UniProt P34995).
T1 sequence (P34995 whole entry): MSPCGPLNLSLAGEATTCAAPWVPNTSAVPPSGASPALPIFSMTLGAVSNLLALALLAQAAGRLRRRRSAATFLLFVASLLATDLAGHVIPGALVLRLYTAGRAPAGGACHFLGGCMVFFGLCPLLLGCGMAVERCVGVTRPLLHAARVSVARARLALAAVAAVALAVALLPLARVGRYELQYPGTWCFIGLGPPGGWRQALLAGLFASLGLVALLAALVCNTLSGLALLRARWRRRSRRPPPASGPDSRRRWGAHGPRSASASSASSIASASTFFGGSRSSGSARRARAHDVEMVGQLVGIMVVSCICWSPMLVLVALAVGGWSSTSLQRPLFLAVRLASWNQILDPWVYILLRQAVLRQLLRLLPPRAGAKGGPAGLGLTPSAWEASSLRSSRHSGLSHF
Kind of series: Displacement of [3H]PGE2 from human EP1R expressed in chem1 cells after 2hrs by beta counting. Type of series: cell-based. In a few lines: (§1)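 Radioligand competition binding with [3H]PGE2 on recombinant human EP1, EP2, EP3 or EP4 receptor membrane preparations (ChemiSCREEN). Ki reported ± SEM.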
(In general: In a radioligand displacement assay an active substance lowers the binding of a labelled ligand.)

For series [2], the target named is Prostaglandin E2 receptor EP2 subtype (Homo sapiens, UniProt P43116). The series is described as follows: Displacement of [3H]PGE2 from human EP2R expressed in chem1 cells after 2hrs by beta counting. Type of series: cell-based. The method, boiled down:
as §1

For series [3], the target named is Prostaglandin E2 receptor EP4 subtype (Homo sapiens, UniProt P35408). Kind of series: Displacement of [3H]PGE2 from human EP4R expressed in chem1 cells after 2hrs by beta counting. Type of series: cell-based. The method, boiled down: as §1
A short description of series [4]: Antiplatelet activity in human platelet rich plasma assessed as inhibition of PGE2/collagen-induced aggregation preincubated at 100 nM after 10 mins by light transmission aggregometry. The series is classed as functional. The method, boiled down: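 Human platelet-rich plasma preincubated 10 min with ligand at 100 nM. Aggregation then triggered by collagen 0.25 μg/mL plus PGE2 1 μM. Read by light transmission aggregometry against unspiked PRP.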

In series [5] the target is T2, Prostaglandin E2 receptor EP3 subtype (Homo sapiens, UniProt P43115).
T2 sequence (P43115 whole entry): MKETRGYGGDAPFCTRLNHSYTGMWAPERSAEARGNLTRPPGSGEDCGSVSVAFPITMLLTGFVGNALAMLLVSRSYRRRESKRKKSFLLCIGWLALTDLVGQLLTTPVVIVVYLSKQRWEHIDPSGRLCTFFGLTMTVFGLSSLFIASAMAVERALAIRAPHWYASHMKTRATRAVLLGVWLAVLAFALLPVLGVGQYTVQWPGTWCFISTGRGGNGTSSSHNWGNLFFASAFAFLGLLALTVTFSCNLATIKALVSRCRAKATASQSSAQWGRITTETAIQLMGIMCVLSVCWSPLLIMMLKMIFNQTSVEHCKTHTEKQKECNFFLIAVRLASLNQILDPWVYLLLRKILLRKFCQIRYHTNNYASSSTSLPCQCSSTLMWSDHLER
Kind of series: Displacement of [3H]PGE2 from human EP3R expressed in chem1 cells after 2hrs by beta counting. The series is classed as cell-based. The method, boiled down: as §1

Series [6] concerns the target T3, Prostaglandin E2 receptor EP3 subtype (Homo sapiens) (UniProt P43115).
T3 sequence (whole entry): T2 sequence (P43115 whole entry)
Kind of series: Binding affinity to EP3R in human HT-29 cytoplasm at 3 uM measured 72 hrs post FBS withdrawal by fluorescence microscopy. In a few lines:
(§2)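 HT-29 colon adenocarcinoma cells. EP3R expression induced by 72 h FBS withdrawal; FBS-cultured cells served as control. Ligand incubated 1 h, or 24 h for the longer time point. Blue-emitting ligands used at 3 μM with propidium iodide counterstain. Red ligand used at 300 nM with DAPI nuclear stain. For displacement, ligand was followed by 3-fold excess competitor (9 μM or 900 nM) for 1 h. Read by confocal microscopy.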

Series [7] addresses T3, Prostaglandin E2 receptor EP3 subtype (Homo sapiens). The series is described as follows: Binding affinity to EP3R in human brain globus pallidus at 1 uM after 1 hr by fluorescence imaging. The series is classed as tissue-based. The method, boiled down: (§3)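 Human cerebral cortex and globus pallidus sections incubated 1 h with 1 μM red pyryllium ligand. For displacement, 100 μM competitor was added. Imaged by confocal fluorescence microscopy.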

For series [8] the target is unchanged. Kind of series: Binding affinity to EP3R in human brain globus pallidus at 1 uM after 1 hr by fluorescence imaging in presence of 100-fold excess of (E)-3-(2-((E)-3-(4-(Benzyloxy)-3- methoxyphenyl)prop-1-enyl)phenyl)acrylic acid. Type of series: tissue-based. The method, boiled down: as §3
For series [9] the target is unchanged. Kind of series: Binding affinity to EP3R in human HT-29 cells cultured in absence of FBS at 300 nM after 1 hr by fluorescence microscopy. Type of series: cell-based. In a few lines: as §2
The target is the same in series [10]. The series is described as follows: Binding affinity to EP3R in human HT-29 cells cultured in absence of FBS at 300 nM after 1 hr by fluorescence microscopy in presence of 3-fold excess of (E)-3-(2-((E)-3-(4-(Benzyloxy)-3- methoxyphenyl)prop-1-enyl)phenyl)acrylic acid. Type of series: cell-based. The method, boiled down:
as §2

Series [11] has the same target. Kind of series: Binding affinity to EP3R in human HT-29 cells cultured in absence of FBS at 300 nM after 24 hrs by fluorescence microscopy. Type of series: cell-based. In a few lines: as §2
For series [12] the target is unchanged. The series is described as follows: Induction of EP3R internalization in human HT-29 cells cultured in absence of FBS at 300 nM after 24 hrs by fluorescence microscopy. Type of series: cell-based. In a few lines:
as §2

Series [13] addresses T4, Prostaglandin E2 receptor EP3 subtype (Mus musculus) (UniProt P30557).
T4 sequence (whole entry): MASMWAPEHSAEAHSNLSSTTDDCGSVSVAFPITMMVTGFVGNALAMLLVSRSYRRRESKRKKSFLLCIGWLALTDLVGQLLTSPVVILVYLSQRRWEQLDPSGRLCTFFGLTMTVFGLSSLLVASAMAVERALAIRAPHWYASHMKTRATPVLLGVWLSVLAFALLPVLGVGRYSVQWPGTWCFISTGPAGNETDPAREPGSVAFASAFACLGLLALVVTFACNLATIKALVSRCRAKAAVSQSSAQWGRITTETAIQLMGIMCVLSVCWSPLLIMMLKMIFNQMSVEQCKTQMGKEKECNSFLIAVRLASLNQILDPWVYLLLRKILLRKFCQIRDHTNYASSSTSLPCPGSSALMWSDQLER
Kind of series: Binding affinity to EP3R in C57bl6 mouse kidney arterial smooth muscle cells at 1 uM after 1 hr by fluorescence imaging. The method, boiled down: (§4)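 Kidney tissue from C57Bl6 wild-type and EP3−/− mice incubated 1 h with 1 μM red pyryllium-labelled ligand. Imaged by confocal laser scanning fluorescence microscopy. Renal artery autofluorescence recorded separately.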

For series [14], the target named is T4, Prostaglandin E2 receptor EP3 subtype (Mus musculus). The series is described as follows: Binding affinity to EP3R in C57bl6 mouse cortical collecting tubuli epithelial cells at 1 uM after 1 hr by fluorescence imaging. The series is classed as cell-based. To be noted: Epithelial cell. In a few lines: as §4
The next series deals with Kidney. The series is described as follows: Drug uptake in EP3R-/- mouse kidney at 1 uM after 1 hr by fluorescence imaging. The series is classed as ADME, tissue-based. The method, boiled down: as §4
The target of series [15] is T3, Prostaglandin E2 receptor EP3 subtype (Homo sapiens). The series is described as follows: Binding affinity to EP3R in human brain cerebral cortex at 1 uM after 1 hr by fluorescence imaging. Type of series: tissue-based. The method, boiled down:
as §3

Series [16] has the same target. Kind of series: Binding affinity to EP3R in human brain cerebral cortex at 1 uM after 1 hr by fluorescence imaging in presence of 100-fold excess of (E)-3-(2-((E)-3-(4-(Benzyloxy)-3- methoxyphenyl)prop-1-enyl)phenyl)acrylic acid. Type of series: tissue-based. In a few lines:
as §3

For series [17] the target is unchanged. Kind of series: Binding affinity to EP3R in human platelet at 1 uM after 1 hr by fluorescence imaging. In a few lines: (§5)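 Fixed human platelets on flow-chamber slides incubated 1 h with 1 μM red fluorescent ligand. For displacement, 1 mM competitor was added. Read by fluorescence imaging.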
The target is the same in series [18]. Kind of series: Binding affinity to EP3R in human platelet at 1 uM after 1 hr by fluorescence imaging in presence of 1 mM (E)-3-(2-((E)-3-(4-(Benzyloxy)-3- methoxyphenyl)prop-1-enyl)phenyl)acrylic acid. In a few lines: as §5
Series [19] shares this target. Kind of series: Binding affinity to EP3R in human platelet rich plasma preincubated at 5 uM for 10 mins by FACS analysis. In a few lines: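 Human platelet-rich plasma preincubated 10 min with 5 μM red fluorescent ligand. Analysed by flow cytometry (FACS) in the red channel against untreated PRP. Scatter cloud inspected as a check on platelet activation.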
In general terms: Flow cytometry measures light scatter and fluorescence of single cells or particles in a stream.

Series [20] shares this target. Kind of series: Induction of EP3R-mediated platelet activation in human platelet rich plasma at 5 uM after 10 mins by FACS analysis.
Series [21] shares this target. The series is described as follows: Binding affinity to EP3R in human HT-29 cells cultured in absence of FBS at 3 uM after 1 hr by fluorescence microscopy in presence of 3-fold excess of (E)-3-(2-((E)-3-(4-(Benzyloxy)-3- methoxyphenyl)prop-1-enyl)phenyl)acrylic acid. Type of series: cell-based. In a few lines:
as §2

Activity calls are given as the source filed them. The rule behind the calls is not given here.

Chain of Prostaglandin E2 receptor EP2 subtype (P43116 whole entry): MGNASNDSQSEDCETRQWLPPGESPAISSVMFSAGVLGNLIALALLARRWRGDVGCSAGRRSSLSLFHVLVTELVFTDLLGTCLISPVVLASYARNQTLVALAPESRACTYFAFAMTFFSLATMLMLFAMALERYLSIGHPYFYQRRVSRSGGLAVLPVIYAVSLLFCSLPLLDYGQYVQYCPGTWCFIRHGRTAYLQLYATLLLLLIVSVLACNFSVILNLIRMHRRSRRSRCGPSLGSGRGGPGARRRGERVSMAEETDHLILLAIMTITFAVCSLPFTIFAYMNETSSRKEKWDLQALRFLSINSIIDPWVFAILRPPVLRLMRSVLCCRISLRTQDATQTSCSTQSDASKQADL
Chain of Prostaglandin E2 receptor EP4 subtype (P35408 whole entry): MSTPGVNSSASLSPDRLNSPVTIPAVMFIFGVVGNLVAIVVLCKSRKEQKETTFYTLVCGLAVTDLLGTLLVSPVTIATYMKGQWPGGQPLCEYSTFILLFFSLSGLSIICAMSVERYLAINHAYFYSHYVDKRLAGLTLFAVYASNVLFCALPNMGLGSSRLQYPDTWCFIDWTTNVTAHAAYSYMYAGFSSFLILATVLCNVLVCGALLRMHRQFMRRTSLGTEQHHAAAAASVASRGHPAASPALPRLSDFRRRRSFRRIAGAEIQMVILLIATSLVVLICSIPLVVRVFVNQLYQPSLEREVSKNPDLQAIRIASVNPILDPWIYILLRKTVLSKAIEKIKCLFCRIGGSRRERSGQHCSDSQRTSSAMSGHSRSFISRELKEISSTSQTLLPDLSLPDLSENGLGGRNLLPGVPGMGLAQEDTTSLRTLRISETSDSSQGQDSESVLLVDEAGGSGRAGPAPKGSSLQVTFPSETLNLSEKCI

In the case of `COc1cc(C/C=C/c2ccccc2/C=C/C(=O)NS(=O)(=O)c2cccs2)ccc1OCc1ccccc1`, the figures for the inhibition constant (Ki) in [1], in series [2] and in [3] were 2440 nM, 2410 nM and 4300 nM, respectively. The inhibition (as a rule, the share of the control response that was lost under treatment) at 0.1 µM in series [4] came out at 40%.
On to `COc1cc(C/C=C/c2ccccc2/C=C/C(=O)O)ccc1OCC[n+]1c(C)cc(/C=C/c2ccc(N(C)C)cc2)cc1C`, for which, in series [5], the affinity, expressed as Ki, was 218 nM. Also, the inhibition at 0.1 µM in series [4] was 40%.
In the same order, the values of `COc1cc(C/C=C/c2ccccc2/C=C/C(=O)O)ccc1OCCN` are 1500 nM and 40%.
Take `COc1cc(C/C=C/c2ccccc2/C=C/C(=O)NS(=O)(=O)c2cccs2)ccc1OCCn1cc2ccccc2c1C#N`: the inhibition constant Ki (as a rule, a dissociation constant, usually derived from enzyme kinetics or from competition with a known ligand) in series [5] is 26 nM; in [1] it was 20300 nM; in series [2] it was 10800 nM; in series [3] it was 9450 nM. For the same molecule, the Activity in [6] came to 55%. Besides, the inhibition at 0.1 µM in [4] stood at 40%.
`COc1cc(C/C=C/c2ccccc2/C=C/C(=O)O)ccc1OCCNc1ccc([N+](=O)[O-])cc1[N+](=O)[O-]`: in [5], the inhibition constant Ki was 23.4 nM. The molecule also returned an Activity in series [6] of 60%. The inhibition at 0.1 µM in series [4] is 40%.
Turning to `COc1cc(C/C=C/c2ccccc2/C=C/C(=O)O)ccc1OCCNC(=S)Nc1ccc(C(=O)O)c(-c2c3ccc(=O)cc-3oc3cc(O)ccc23)c1`, in series [5], the affinity corresponds to a Ki of 1260 nM. For the same molecule, the inhibition at 0.1 µM in series [4] was 40%.
In the same order, the values of `COc1cc(C/C=C/c2ccccc2/C=C/C(=O)O)ccc1OCCNC(=S)Nc1ccc(-c2c3ccc(=O)cc-3oc3cc(O)ccc23)c(C(=O)O)c1` are 678 nM and 40%.
For the molecule `COc1cc(C/C=C/c2ccccc2/C=C/C(=O)O)ccc1OCc1ccccc1`, the inhibition constant (Ki) in [1] was 151000 nM; in series [2], 1730 nM; in [3], 6310 nM. The inhibition at 0.1 µM in [4] stood at 40%.
Turning to `COc1cc(C/C=C/c2ccccc2/C=C/C(=O)O)ccc1OCC[n+]1c(C)cc(/C=C/C=C/c2ccc(N(C)C)cc2)cc1C.F[B-](F)(F)F`, the outcome in series [7], in series [9], in series [11], in series [13], in series [14] and in series [15] was Active. Moreover, the outcome in series [17] was Active. In addition, the result in series [8], in series [10], in series [12], in [16], in series [18] and in [20] was inactive. In addition, the Ki in series [5] was 135 nM; in series [1], 68600 nM; in series [2] it was 2940 nM; in series [3] it was 902 nM. In addition, the Drug uptake entry in the series on Kidney is “Not Active”. This molecule also displayed an Activity in series [19] of 50%. Moreover, the inhibition at 0.1 µM in series [4] turned out to be 40%.
As for `COc1cc(C/C=C/c2ccccc2/C=C/C(=O)O)ccc1OCCn1cc2ccccc2c1C#N`, the inhibition constant (Ki) in series [5] worked out at 18 nM; in series [1], 16000 nM; in series [2], 4260 nM; in series [3], 3180 nM. Besides, the Activity in series [6] worked out at 58%. In [21], the outcome was inactive. Moreover, the inhibition at 0.1 µM in [4] was found to be 40%.

(Values after ChEMBL document CHEMBL2163225, “Fluorescent Human EP3 Receptor Antagonists” (ACS Med Chem Lett, 2012).)
